# Calls of active or inactive are those of the source.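 Rule for the calls: active = compound that lowers Cav3.3 T-type calcium current at some tested dose and yields a usable dose response curve; inactive = the rest.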
# Biological target: Voltage-dependent T-type calcium channel subunit alpha-1I (Homo sapiens) (UniProt Q9P0X4)
# Test: Cav3.3 T-type channel current inhibition, dose response, selectivity assay for Cav3.2 inhibitor project, automated patch clamp, HEK293 cells (AID 504425)
# Settings: HEK293 Cav3.3, automated patch clamp current; for current change, negative = inhibition: at 30 µM (top of the series)
# Outline: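 Assay system: Cav3.3-expressing stable HEK293 cell line | Probe or stimulus: Voltage step, -100 mV to -30 mV, 1 s | Timing: 3 min compound exposure between pre- and post-compound recordings | Technique: Automated perforated patch clamp current recording | Read-out basis: % current change relative to pre-compound current in each well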
# Voltage-dependent T-type calcium channel subunit alpha-1I (Homo sapiens), sequence (Q9P0X4 whole entry, looked up): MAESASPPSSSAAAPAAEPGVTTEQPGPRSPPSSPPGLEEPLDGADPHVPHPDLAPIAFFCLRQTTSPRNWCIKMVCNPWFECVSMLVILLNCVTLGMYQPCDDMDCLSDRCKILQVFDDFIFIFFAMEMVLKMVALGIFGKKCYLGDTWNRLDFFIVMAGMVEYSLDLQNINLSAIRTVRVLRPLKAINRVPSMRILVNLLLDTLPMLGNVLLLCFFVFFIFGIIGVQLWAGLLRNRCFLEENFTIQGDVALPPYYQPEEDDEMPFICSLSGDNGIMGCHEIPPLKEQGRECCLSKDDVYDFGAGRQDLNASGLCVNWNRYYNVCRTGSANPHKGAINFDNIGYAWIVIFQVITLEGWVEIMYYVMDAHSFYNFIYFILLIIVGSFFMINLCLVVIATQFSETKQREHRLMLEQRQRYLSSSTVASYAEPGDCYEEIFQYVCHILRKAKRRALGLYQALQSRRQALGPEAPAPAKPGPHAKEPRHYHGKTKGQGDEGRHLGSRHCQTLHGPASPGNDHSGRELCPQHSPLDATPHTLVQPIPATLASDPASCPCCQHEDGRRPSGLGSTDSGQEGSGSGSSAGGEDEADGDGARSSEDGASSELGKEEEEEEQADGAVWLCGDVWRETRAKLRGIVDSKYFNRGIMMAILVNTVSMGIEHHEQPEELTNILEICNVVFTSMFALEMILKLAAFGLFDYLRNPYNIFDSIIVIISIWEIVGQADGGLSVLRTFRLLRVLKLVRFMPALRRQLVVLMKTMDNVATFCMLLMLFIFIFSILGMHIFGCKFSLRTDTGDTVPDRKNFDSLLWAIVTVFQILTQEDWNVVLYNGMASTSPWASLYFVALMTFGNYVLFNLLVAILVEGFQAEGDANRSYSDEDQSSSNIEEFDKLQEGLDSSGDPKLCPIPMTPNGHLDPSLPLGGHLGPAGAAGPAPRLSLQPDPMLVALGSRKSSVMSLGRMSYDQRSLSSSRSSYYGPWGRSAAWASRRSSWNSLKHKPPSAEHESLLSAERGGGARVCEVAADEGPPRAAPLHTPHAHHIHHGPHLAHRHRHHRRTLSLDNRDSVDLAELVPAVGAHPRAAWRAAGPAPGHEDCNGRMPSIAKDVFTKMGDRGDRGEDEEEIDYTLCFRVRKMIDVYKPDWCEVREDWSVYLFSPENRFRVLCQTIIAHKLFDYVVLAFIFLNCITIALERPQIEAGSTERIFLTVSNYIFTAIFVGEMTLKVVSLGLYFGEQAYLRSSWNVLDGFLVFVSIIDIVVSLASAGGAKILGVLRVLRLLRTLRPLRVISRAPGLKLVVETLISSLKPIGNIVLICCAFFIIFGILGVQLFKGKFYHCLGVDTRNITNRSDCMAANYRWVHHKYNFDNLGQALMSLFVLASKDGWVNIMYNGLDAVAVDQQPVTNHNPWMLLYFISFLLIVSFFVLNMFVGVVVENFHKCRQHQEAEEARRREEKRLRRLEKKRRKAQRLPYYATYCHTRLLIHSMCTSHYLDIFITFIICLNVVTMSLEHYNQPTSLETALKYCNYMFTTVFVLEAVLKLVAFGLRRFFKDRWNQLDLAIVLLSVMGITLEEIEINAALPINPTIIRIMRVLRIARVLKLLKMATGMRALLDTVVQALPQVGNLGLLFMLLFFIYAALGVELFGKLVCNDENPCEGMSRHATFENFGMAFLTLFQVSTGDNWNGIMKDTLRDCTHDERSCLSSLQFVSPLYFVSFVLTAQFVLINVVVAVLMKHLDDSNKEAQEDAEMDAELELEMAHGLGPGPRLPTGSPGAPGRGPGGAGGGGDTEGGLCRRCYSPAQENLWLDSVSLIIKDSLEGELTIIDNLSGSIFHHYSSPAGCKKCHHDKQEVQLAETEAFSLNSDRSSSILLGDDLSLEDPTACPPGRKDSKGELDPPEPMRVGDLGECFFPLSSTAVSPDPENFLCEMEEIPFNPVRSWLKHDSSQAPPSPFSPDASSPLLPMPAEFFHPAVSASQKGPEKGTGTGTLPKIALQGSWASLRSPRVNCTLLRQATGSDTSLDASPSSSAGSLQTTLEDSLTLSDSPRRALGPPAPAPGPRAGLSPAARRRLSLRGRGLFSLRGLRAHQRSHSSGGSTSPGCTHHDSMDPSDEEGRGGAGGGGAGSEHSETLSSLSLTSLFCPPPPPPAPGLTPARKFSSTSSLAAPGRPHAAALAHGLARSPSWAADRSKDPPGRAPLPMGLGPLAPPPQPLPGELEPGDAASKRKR
SMILES,IC50 [µM],"current change, negative = inhibition"
O=C(COc1ccc(F)cc1Cl)Nc1nnc(-c2ccc(F)c(F)c2)o1,11,
CC(C)(C)CCN1C[C@@H]2C(CNC(=O)c3cc(Cl)cc(Cl)c3)[C@@H]2C1 (some centres undefined),0.275,
Cc1ccc(-c2nnc(NC(=O)COc3ccc(F)cc3Cl)o2)cc1C,,inactive
CC(C)(C)Cc1nnc(NC(=O)COc2ccc(Cl)cc2Cl)o1,,inactive

# Source: PubChem BioAssay AID504425 (Johns Hopkins Ion Channel Center, 2011)
